Compounds with a hit are over-represented: about 2.5% of the library has one in this group of screens.
TDP2 absorb – human TDP2 enzyme inhibitors, primary screen, biochemical, epi absorbance, recombinant enzyme; Tyrosyl-DNA phosphodiesterase 2 (Homo sapiens), O95551; 0.34% of 370,000 active; inhibition, % at 12.8 µM; T5PNP hydrolysis, p-nitrophenol absorbance 415 nm;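 active means inhibition above the mean of all tested compounds plus 3 SD, set per campaign, cut at about 25% in these data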;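 further: 0% = DMSO with enzyme and 100% = buffer with substrate but no TDP2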
Target sequence (O95551 whole entry, looked up): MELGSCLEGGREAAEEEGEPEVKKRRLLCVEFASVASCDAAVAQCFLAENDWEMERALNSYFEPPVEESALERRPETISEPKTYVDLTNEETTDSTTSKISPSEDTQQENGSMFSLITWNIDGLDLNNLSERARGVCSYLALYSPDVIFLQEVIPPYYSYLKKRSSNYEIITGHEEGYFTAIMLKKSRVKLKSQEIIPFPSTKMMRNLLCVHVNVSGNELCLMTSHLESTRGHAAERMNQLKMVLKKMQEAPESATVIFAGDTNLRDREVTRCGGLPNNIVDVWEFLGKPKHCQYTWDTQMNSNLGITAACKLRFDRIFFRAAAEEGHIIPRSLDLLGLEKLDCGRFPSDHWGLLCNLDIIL
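Test system: Human TDP2 enzyme | Reagent: 5 mM T5PNP | Compound dosing: 12.8 µM single point, 1% DMSO | Incubation: Enzyme reaction with compound for 2 h at 37 °C | Technique: p-Nitrophenol epi absorbance | Read-out: % inhibition relative to enzyme-containing and enzyme-free wells | Benchmarks: High control without enzyme, low control DMSO plus TDP2 | Replicates: Singlicate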
PAD4 FP inh – human PAD4 inhibitors, primary screen, biochemical, fluorescence polarization, 1536-well format; Protein-arginine deiminase type-4 (Homo sapiens), Q9UM07; recombinant PAD4, RCA probe fluorescence polarization; inhibition, % at 6.36 µM; 0.41% of 330,000 active;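 active means percent inhibition above a cutoff equal to the mean of all tested compounds plus 3 SD, cut at about 15% in these data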;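 further: 0% = PAD4 with RCA probe and DMSO and 100% = probe without PAD4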
PRMT1 inh – PRMT1 methyltransferase inhibitors, primary screen, biochemical, fluorescence polarization | inhibition, % at 2.79 µM | recombinant PRMT1, activity-based probe fluorescence polarization | Protein arginine N-methyltransferase 1 (Homo sapiens), Q99873 | 1.3% of 370,000 active;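 active means inhibition above about 21% made by adding two undisclosed values, limit read from the data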
GSTO1 counter – inhibitors of recombinant GSTO1, primary screen, counter-screen for RBBP9 inhibitor project, biochemical, fluorescence polarization; activity-based probe fluorescence polarization; inhibition, % at 5.96 µM; 1.1% of 300,000 active; AID 1974, 2009;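 active means inhibition above the campaign mean inhibition plus 3 SD, cut at about 35% in these data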;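 further: 0% = GSTO1-1 with DMSO and 100% = wells lacking GSTO1-1 enzyme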
E coli Lon inh – inhibitors of E. coli Lon protease, primary screen, biochemical, fluorescence polarization | P0A9M0 | purified E. coli Lon protease | inhibition, % at 7.94 µM | 0.42% of 360,000 active; in the data active means inhibition above about 13%, passing the limit was not always enough;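 further: 0% = enzyme with probe and DMSO and 100% = no enzyme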
PRMT1 inh conf – PRMT1 methyltransferase inhibitors, confirmation, biochemical, fluorescence polarization, triplicate; recombinant His-PRMT1, activity-based probe fluorescence polarization; 42% of 3,300 active; shares compounds with PRMT1 inh; AID 687036, 2013; inhibition, % at 2.79 µM;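 active means mean inhibition across replicates above the hit cutoff derived for the earlier primary screen, cut at about 22% in these data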
* hit, by the source's call; / = not tested or not shown.

SMILES	TDP2 absorb	PAD4 FP inh	PRMT1 inh	GSTO1 counter	E coli Lon inh	PRMT1 inh conf
COc1ccccc1CN(Cc1cc2cc3c(cc2[nH]c1=O)OCCO3)Cc1nnnn1Cc1ccco1	0	-6	36*	14	3	2
O=C(c1ccccc1)c1ccc(O)cc1O	-13	-6	73*	0	-10	42*
C=CCN(CC#CC1=CCCCC1)Cc1ccccc1	-4	/	0	/	/	/
Cc1nc2sc(C(c3ccco3)N3CC(C)OC(C)C3)c(O)n2n1 (centres undefined)	-6	-6	29*	3	3	5
COc1ccc(CNc2ccc(N3CCN(C(C)=O)CC3)cc2)cc1OC	-8	/	1	/	-1	/
Cc1ccc(CN(C)C(=O)c2cc(COc3cccc(C(F)(F)F)c3)on2)o1	5	-5	37*	-8	1	34*
CN1C(=O)C(=C2CCCCCC2)SC1=S	-2	3	12	4	10	/
O=C(CCNc1ccc(Cc2ccncc2)cc1)c1cccc([N+](=O)[O-])c1	4	-3	32*	6	1	31*
O=C(NC1CCCc2ccccc21)c1cc(S(=O)(=O)N2CCOCC2)ccc1F (centres undefined)	2	-4	2	8	3	/
Cc1cc(C)n2c(=S)[nH]nc2n1	-10	-4	56*	2	4	91*
Cc1ccc(C(=O)O)cc1-c1ccc(/C=C2/NC(=O)N(c3ccccc3)C2=O)o1	-1	-2	20	-18	-13	/
O=C(NCc1cccs1)[C@@H]1CSC2c3ccccc3C(=O)N21 (some centres undefined)	-14	-3	26*	-3	-4	34*
Oc1[nH]c2ccccc2c1N=Nc1nc2ccccc2s1	-14	-2	-3	-78	-5	/
O=C(OC12CCCN(C1)/C(=C/c1ccc(Cl)cc1)C2)c1cccc(F)c1 (centres undefined)	2	/	2	/	/	/
COc1cc(-c2cc(C(=O)Nc3cccc(S(=O)(=O)N(C)C)c3)c3ccccc3n2)cc(OC)c1OC	-4	2	-3	10	7	/
CC(C)(C)c1cc(C(=O)CCN2CCOCC2)cc(C(C)(C)C)c1O	-25	1	36*	-12	4	13
O=C([C@@H]1C[C@H]1c1ccccc1)N1CC[C@H]2[C@H](CCCN2Cc2ccc(F)cc2)C1	0	/	0	/	/	/
CC(=O)Nc1ccc(SCCN2CC[C@@H](C)CCC2=O)cc1	6	1	25*	/	9	30*
CCOc1ccccc1NC(=O)CSc1c(C)n[nH]c1C	-19	4	25*	1	-7	21
O=C(CSc1ccc(-c2ccco2)nn1)Nc1ccc(F)cc1F	17	1	34*	4	-7	3
CC(/C=N/n1c(-c2ccncc2)n[nH]c1=S)=C\c1ccco1	3	3	27*	5	0	6
CCN=C1NC(c2ccc(C(F)(F)F)cc2)C(C(=O)OC)=C(C)N1Cc1cccc(C(F)(F)F)c1 (centres undefined)	-9	/	-1	/	/	/
Cc1cccc(N2C(=O)C=CC2=O)c1	-2	/	71*	/	-5	88*
COc1ccc2c(c1)CSC(c1ccccc1)C2=O (centres undefined)	-3	/	53*	/	-12	30*
NNc1nc2sc3c(c2c(=O)[nH]1)CCc1ccccc1-3	6	-5	61*	2	-6	5

Compound activity (PubChem)
